According to ChEMBL document CHEMBL1146851, “Discovery of 2-pyrimidyl-5-amidothiophenes as potent inhibitors for AKT: synthesis and SAR studies” (Bioorg Med Chem Lett, 2006):
Active and inactive are the calls of the source. The calls are words filed in the database; no cut-off is given here.

What was measured:
[1] = biological target: T1, RAC-gamma serine/threonine-protein kinase (Homo sapiens, UniProt Q9Y243); assay: Inhibition of AKT3 in presence of 0.2 uM ATP
Method in brief: (§1)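 Biochemical kinase IC50s, each run with ATP at or below its Km.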

[2] = biological target: RAC-alpha serine/threonine-protein kinase (Homo sapiens, UniProt P31749); assay: Inhibition of AKT1; method in brief: as §1
RAC-alpha serine/threonine-protein kinase, sequence (P31749 whole entry): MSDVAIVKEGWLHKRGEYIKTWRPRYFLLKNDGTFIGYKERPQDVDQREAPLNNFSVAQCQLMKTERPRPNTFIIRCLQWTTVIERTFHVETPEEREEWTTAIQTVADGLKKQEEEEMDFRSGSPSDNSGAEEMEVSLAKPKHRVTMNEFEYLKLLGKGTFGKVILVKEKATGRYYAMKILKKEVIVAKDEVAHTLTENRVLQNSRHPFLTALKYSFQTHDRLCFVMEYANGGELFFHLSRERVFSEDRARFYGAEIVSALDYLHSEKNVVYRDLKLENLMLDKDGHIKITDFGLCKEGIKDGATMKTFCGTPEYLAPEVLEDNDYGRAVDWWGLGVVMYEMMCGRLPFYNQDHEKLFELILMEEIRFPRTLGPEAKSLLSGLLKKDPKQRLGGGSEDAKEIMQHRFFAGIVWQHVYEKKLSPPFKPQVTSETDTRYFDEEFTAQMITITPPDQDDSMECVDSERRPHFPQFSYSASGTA

[3] = biological target: T1, RAC-gamma serine/threonine-protein kinase; assay: Inhibition of AKT3
Method in brief: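 Kinase IC50 determined in a biochemical kinase assay with ATP at or below its Km.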

[4] = biological target: T2, cAMP-dependent protein kinase (PKA) (Homo sapiens, UniProt P22694+P17612+P22612); assay: Inhibition of PKA; type: protein assay; method in brief: as §1
[5] = biological target: Mast/stem cell growth factor receptor Kit (Homo sapiens, UniProt P10721); assay: Inhibition of Kit
Mast/stem cell growth factor receptor Kit, sequence (P10721 whole entry): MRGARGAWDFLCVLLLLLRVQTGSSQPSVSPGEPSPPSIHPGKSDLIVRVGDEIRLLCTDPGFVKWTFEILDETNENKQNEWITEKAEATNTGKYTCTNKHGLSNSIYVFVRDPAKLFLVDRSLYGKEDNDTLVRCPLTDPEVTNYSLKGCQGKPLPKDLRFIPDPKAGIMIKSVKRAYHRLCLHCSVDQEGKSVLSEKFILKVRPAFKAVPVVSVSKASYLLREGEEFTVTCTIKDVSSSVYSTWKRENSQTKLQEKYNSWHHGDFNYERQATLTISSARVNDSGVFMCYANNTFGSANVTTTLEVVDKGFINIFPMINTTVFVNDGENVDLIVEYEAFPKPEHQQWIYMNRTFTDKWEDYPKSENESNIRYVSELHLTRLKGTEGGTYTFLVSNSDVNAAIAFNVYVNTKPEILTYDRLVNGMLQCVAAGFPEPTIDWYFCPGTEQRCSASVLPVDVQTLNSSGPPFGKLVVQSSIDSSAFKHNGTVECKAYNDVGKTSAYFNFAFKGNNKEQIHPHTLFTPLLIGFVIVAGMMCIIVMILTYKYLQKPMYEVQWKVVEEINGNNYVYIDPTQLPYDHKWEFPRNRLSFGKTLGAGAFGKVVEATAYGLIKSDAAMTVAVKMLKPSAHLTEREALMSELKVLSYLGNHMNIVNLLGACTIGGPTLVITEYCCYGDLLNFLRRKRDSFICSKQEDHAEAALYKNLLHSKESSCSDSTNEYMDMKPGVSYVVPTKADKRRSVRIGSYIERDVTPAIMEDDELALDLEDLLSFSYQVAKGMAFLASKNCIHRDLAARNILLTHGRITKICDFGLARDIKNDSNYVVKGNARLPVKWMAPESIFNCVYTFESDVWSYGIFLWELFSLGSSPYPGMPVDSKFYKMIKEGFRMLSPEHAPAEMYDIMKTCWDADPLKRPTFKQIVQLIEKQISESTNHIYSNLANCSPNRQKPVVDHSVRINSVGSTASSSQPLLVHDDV

[6] = biological target: Hepatocyte growth factor receptor (Homo sapiens, UniProt P08581); assay: Inhibition of Met; method in brief: as §1
Hepatocyte growth factor receptor, sequence (P08581 whole entry): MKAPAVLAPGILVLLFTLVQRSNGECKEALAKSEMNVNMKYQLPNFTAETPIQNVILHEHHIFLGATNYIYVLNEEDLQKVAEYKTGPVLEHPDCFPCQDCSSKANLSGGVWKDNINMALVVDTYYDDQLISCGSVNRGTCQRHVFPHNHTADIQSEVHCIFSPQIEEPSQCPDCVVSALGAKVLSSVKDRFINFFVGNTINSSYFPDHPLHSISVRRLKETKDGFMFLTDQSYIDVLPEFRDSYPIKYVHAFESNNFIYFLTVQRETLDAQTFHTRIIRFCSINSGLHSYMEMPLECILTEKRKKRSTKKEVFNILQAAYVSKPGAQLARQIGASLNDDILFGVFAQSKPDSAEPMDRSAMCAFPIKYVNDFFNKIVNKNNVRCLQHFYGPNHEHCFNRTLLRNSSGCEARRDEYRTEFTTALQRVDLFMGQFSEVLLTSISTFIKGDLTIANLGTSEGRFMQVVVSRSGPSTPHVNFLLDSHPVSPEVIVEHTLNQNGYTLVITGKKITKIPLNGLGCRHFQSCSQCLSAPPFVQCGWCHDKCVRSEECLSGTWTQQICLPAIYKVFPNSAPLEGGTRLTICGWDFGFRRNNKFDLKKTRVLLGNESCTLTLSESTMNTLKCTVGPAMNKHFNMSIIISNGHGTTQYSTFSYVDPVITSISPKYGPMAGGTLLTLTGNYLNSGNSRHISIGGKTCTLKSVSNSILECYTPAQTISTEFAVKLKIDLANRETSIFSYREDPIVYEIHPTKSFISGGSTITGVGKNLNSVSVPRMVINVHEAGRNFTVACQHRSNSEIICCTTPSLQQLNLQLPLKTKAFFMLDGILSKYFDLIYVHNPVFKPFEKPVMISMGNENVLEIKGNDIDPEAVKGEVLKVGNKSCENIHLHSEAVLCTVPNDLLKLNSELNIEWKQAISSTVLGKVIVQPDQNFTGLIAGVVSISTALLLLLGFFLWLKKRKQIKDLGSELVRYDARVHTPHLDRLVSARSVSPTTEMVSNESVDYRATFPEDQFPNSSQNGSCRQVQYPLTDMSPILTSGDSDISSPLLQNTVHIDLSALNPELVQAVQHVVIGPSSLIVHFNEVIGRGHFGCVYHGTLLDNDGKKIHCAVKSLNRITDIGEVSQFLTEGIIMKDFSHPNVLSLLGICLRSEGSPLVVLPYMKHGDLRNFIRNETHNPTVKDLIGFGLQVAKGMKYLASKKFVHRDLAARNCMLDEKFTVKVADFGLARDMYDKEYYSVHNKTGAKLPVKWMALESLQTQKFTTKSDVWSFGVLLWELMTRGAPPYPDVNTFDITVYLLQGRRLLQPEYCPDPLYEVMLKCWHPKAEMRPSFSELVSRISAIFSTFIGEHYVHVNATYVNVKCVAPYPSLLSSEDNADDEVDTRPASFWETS

[7] = biological target: Protein kinase C alpha type (Homo sapiens, UniProt P17252); assay: Inhibition of PKCa
[8] = biological target: Calcium/calmodulin-dependent protein kinase type II subunit alpha (Homo sapiens, UniProt Q9UQM7); assay: Inhibition of CamK2alpha
Calcium/calmodulin-dependent protein kinase type II subunit alpha, sequence (Q9UQM7 whole entry): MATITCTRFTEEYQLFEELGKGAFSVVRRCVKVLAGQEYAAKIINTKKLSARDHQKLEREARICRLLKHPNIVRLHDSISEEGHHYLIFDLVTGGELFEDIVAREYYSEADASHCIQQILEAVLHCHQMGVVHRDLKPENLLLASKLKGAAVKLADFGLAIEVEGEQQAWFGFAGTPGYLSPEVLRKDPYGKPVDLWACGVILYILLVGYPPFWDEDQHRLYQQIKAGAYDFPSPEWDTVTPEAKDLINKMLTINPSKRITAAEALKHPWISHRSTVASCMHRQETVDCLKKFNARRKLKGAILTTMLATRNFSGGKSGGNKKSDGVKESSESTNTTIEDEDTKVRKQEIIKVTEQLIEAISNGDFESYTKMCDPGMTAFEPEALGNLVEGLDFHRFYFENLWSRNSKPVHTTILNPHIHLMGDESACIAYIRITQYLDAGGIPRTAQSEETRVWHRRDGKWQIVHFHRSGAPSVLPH
Method in brief: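 IC50 from an in vitro kinase assay with ATP at or below its Km.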

[9] = biological target: Mitogen-activated protein kinase 3 (Homo sapiens, UniProt P27361); assay: Inhibition of ERK1; method in brief: as §1
Mitogen-activated protein kinase 3, sequence (P27361 whole entry): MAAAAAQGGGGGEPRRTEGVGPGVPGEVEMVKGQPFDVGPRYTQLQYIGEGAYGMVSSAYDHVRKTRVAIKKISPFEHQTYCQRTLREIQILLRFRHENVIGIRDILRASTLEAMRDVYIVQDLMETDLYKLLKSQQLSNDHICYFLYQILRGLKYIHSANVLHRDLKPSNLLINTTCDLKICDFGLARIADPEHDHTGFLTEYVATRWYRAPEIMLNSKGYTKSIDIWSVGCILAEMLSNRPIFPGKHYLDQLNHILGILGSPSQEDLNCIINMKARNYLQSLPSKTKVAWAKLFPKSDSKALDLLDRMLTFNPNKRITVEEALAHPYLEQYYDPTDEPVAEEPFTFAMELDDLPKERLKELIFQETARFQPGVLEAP

[10] = biological target: RAF proto-oncogene serine/threonine-protein kinase (Homo sapiens, UniProt P04049); assay: Inhibition of RAF1; method in brief: as §1
[11] = system: DOV13; assay: Antiproliferative activity against human DOV13 cell line; type: functional, cell-based
[12] = biological target: T3, Serine/threonine-protein kinase AKT (Homo sapiens, UniProt P31751+Q9Y243+P31749); assay: Activity against AKT-mediated GSK3 S9P phosphorylation in human DOV13 cell line; type: functional, cell-based
[13] = biological target: T3, Serine/threonine-protein kinase AKT; assay: Activity against AKT-mediated PRAS40 T246P phosphorylation in human DOV13 cell line; type: functional, cell-based
[14] = biological target: T2, cAMP-dependent protein kinase (PKA); assay: Inhibitory activity against PKA in human UACC903 cell line at 10 nM; type: functional, cell-based; conditions: UACC-903
Method in brief: (§2)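 UACC903 melanoma cells were pre-incubated with the test compound at various concentrations for 45 min, then stimulated with 7 μM forskolin for 15 min before lysis. Lysates were Western blotted for phospho-VASP as the PKA read-out, with phospho-MDM2 as the AKT read-out.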

[15] = biological target: T2, cAMP-dependent protein kinase (PKA); assay: Inhibitory activity against PKA in human UACC903 cell line at 33 nM; type: functional, cell-based; conditions: UACC-903; method in brief: as §2
[16] = biological target: T3, Serine/threonine-protein kinase AKT; assay: Activity against AKT-mediated S6RP S235/236P phosphorylation in human DOV13 cell line; type: functional, cell-based

T1 sequence (Q9Y243 whole entry): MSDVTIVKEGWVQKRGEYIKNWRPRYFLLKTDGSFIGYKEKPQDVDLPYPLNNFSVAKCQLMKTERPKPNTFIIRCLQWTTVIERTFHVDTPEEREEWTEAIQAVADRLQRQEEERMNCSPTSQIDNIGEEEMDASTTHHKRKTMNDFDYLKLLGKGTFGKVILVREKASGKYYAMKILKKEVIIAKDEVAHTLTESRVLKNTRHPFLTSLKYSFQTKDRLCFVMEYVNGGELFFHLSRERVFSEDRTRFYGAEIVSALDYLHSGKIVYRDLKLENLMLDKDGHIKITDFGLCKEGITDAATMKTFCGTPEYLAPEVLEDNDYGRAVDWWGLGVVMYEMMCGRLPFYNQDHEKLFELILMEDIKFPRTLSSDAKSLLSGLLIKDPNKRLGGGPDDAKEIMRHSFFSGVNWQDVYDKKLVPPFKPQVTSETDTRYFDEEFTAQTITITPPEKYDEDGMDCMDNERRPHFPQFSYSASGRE

Row | Structure (SMILES) | IC50 [1] | also measured
1 | CNc1nccc(-c2ccc(NC(=O)OCc3ccc(F)cc3)s2)n1 | 7400 nM | 
2 | CNc1nccc(-c2ccc(CNCCc3ccc(Cl)cc3Cl)s2)n1 | 5200 nM | 
3 | CNc1nccc(-c2ccc(C(=O)NCCc3cccc(Cl)c3)s2)n1 | 5400 nM | 
4 | CNc1nccc(-c2ccc(C(=O)N[C@H](CN)Cc3ccc(Cl)cc3Cl)s2)n1 |  | IC50 [2]: 6 nM; IC50 [3]: 3 nM; IC50 [4]: 0.1 nM; IC50 [5]: 110 nM; IC50 [6]: 1100 nM; IC50 [7]: 66 nM; IC50 [8]: 8000 nM; IC50 [9]: 400 nM; IC50 [10]: > 10000 nM; EC50 [11]: 1000 nM; EC50 [12]: 320 nM; EC50 [13]: 160 nM; Activity [14]: Active; Activity [15]: Active; EC50 [16]: 370 nM
5 | CNc1nccc(-c2ccc(C(=O)NCCc3ccncc3)s2)n1 | > 25000 nM | 
6 | CNc1nccc(-c2ccc(C(=O)NCCc3ccc(OC)cc3)s2)n1 | > 25000 nM | 
7 | CNc1nccc(-c2ccc(C(=O)NCCc3ccc(C)cc3)s2)n1 | > 25000 nM | 
8 | CNc1nccc(-c2ccc(C(=O)NCCCc3ccc(F)cc3)s2)n1 | 18000 nM | 
9 | CNc1nccc(-c2ccc(C(=O)NCCN(C)C)s2)n1 | 7000 nM | 
10 | CNc1nccc(-c2ccc(C(=O)Nc3ccc(F)cc3)s2)n1 | > 25000 nM | 
11 | CNc1nccc(-c2ccc(C(=O)NCCc3ccc(S(N)(=O)=O)cc3)s2)n1 | 19000 nM | 
12 | CCCNc1nccc(-c2ccc(C(=O)NCCc3ccc(Cl)cc3Cl)s2)n1 | > 25000 nM | 
13 | CNc1nccc(-c2ccc(C(=O)NCC(c3ccccc3)c3ccccc3)s2)n1 | > 25000 nM | 
14 | CN(C)c1nccc(-c2ccc(C(=O)NCCc3ccc(Cl)cc3Cl)s2)n1 | > 25000 nM | 
15 | CNc1nccc(-c2ccc(S(=O)(=O)NCCc3ccc(Cl)cc3Cl)s2)n1 | > 25000 nM | 

More lines, in order of falling IC50 [1], values ahead:

Row | IC50 [1] | Structure (SMILES) | also measured
16 | 5000 nM | CNc1nccc(-c2ccc(C(=O)NCCc3ccccc3)s2)n1 | 
17 | 4700 nM | CNc1nccc(-c2ccc(C(=O)NCc3ccc(F)cc3)s2)n1 | 
18 | 3000 nM | CNc1nccc(-c2ccc(C(=O)NCCc3ccc(F)cc3)s2)n1 | 
19 | 2900 nM | CNc1nccc(-c2ccc(C(=O)NCCc3ccccc3Cl)s2)n1 | 
20 | 2800 nM | CNc1nccc(-c2ccc(C(=O)NC[C@@H](N)c3ccccc3)s2)n1 | 
21 | 2600 nM | CNc1nccc(-c2ccc(C(=O)NCCc3ccc(Br)cc3)s2)n1 | 
22 | 2400 nM | CNc1nccc(-c2ccc(C(=O)N[C@@H](Cc3ccc(Cl)cc3Cl)C(=O)OC)s2)n1 | 
23 | 2300 nM | CNc1nccc(-c2ccc(NC(=O)CCc3ccc(F)cc3)s2)n1 | 
24 | 2100 nM | CNc1nccc(-c2ccc(NC(=O)NCc3ccc(Cl)cc3Cl)s2)n1 | 
25 | 1500 nM | CCNc1nccc(-c2ccc(C(=O)NCCc3ccc(Cl)cc3Cl)s2)n1 | 
26 | 1300 nM | CNc1nccc(-c2ccc(C(=O)NCCN)s2)n1 | 
27 | 1100 nM | CNc1nccc(-c2ccc(C(=O)NCCc3ccc(Cl)cc3)s2)n1 | 
28 | 1000 nM | CCC(CNC(=O)c1ccc(-c2ccnc(NC)n2)s1)c1ccc(Cl)cc1Cl (stereo unspecified) | 
29 | 990 nM | CNc1nccc(-c2ccc(C(=O)NCCc3ccc(Cl)cc3Cl)s2)n1 | 
30 | 820 nM | CNc1nccc(-c2ccc(C(=O)N[C@H](C)Cc3ccc(Cl)cc3Cl)s2)n1 | 
31 | 660 nM | CNc1nccc(-c2ccc(C(=O)NCC(C)c3ccc(Cl)cc3Cl)s2)n1 (stereo unspecified) | 
32 | 610 nM | Nc1nccc(-c2ccc(C(=O)NCCc3ccc(Cl)cc3Cl)s2)n1 | 
33 | 280 nM | CNc1nccc(-c2ccc(C(=O)N[C@H](CO)Cc3ccc(Cl)cc3Cl)s2)n1 | 
34 | 240 nM | CNc1nccc(-c2ccc(C(=O)N[C@@H](CN)Cc3ccc(Cl)cc3Cl)s2)n1 | 
35 | 27 nM | CNc1nccc(-c2ccc(C(=O)N[C@H](CCN)Cc3ccc(Cl)cc3Cl)s2)n1 | 
36 | 11 nM | CNc1nccc(-c2ccc(C(=O)N[C@@H](Cc3ccc(Cl)cc3Cl)CN(C)C)s2)n1 | 
37 | 4.8 nM | CNc1nccc(-c2ccc(C(=O)NC(CN)Cc3ccc(Cl)cc3Cl)s2)n1 (stereo unspecified) | 
